Source: PubChem BioAssay AID492951 (Molecular Libraries Program, Specialized Chemistry Center, …, 2010)
Unmarked numbers belong to inactive results. The source made the active and inactive calls.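 How the source made its calls: active means inhibition above 10%; inactive means the rest.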

Target: Hexokinase-4 (Homo sapiens) (UniProt P35557)
Assay: hGlck enzyme activity off-target inhibitors – biochemical, recombinant hGlck, counter-screen for TbHK1 inhibitor project (AID 492951)
Details: G6PDH-coupled NADH absorbance 340 nm, at 10 µM; stronger effect = higher value
Procedure, shortened: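 Material: Recombinant human glucokinase, G6PDH-coupled | Medium: TEA buffer pH 7.9 with 3.3 mM MgCl2, 0.75 mM NAD+ | Also added: 20 mM glucose as reaction starter, plus 1 mM ATP | Compound dosing: One dose, 10 µM final | Schedule: 10 min preincubation at room temperature | Measured by: A340 of NADH | Repeats: Three replicates per compound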

Sequence of Hexokinase-4 (Homo sapiens) (P35557 whole entry, looked up): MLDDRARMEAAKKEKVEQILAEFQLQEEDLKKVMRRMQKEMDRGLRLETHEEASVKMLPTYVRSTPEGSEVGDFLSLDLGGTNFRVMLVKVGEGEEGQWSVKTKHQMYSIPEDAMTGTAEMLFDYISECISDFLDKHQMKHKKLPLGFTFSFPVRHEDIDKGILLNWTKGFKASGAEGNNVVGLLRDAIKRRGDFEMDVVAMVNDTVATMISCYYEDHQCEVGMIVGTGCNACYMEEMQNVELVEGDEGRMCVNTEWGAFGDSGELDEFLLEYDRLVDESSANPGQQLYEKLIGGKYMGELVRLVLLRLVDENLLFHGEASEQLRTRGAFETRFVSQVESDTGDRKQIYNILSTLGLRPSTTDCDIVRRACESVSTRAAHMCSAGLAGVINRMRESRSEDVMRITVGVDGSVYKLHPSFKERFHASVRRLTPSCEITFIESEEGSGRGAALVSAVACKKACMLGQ

SMILES | inhibition | outcome
O=c1c2cccnc2sn1-c1ccccc1 | 91.5% (active) | 
O=C(O)c1ccc(Cl)cc1NC(=O)N1CCOCC1 |  | inactive
COc1ccc(Nc2cc(Cl)ccc2C(=O)O)cc1 |  | inactive
CC(C)(C)c1ccc(C(=O)Nc2cc(Cl)c(Br)cc2C(=O)O)cc1 | 11.9% (active) | 
Cn1sc(=O)c2ccccc21 | 56.2% (active) | 
COc1cccc(CC(=O)Nc2cc(Cl)ccc2C(=O)O)c1 |  | inactive
O=c1c2cc(F)ccc2sn1-c1ccccc1Cl | 14.4% (active) | 
COc1ccc(C(=O)N(C)c2cc(Cl)ccc2C(=O)O)cc1 | 6.7% | 
O=C(Cn1sc2ccccc2c1=O)Nc1ccccc1 | 7.03% | 
O=c1c2ccccc2sn1-c1cccc(Cl)c1 | 34.9% (active) | 
O=C(Cn1sc2ccccc2c1=O)Nc1ccccc1F |  | inactive
COc1ccc(NC(=O)c2ccccc2C(=O)O)cc1 | 0.9% | 
O=C(NCc1ccccc1)n1sc2ccccc2c1=O | 38.3% (active) | 
COc1ccc(C(=O)Nc2c(C(=O)O)ccc(Cl)c2Cl)cc1 | 10.6% | 
CC(C)(C)c1ccc(C(=O)N2CCC(=O)c3ccc(Cl)cc32)cc1 |  | inactive
CCc1ccc(C(=O)Nc2cc(Br)ccc2C(=O)O)cc1 |  | inactive
COc1ccc(C(=O)NC(CC(=O)O)c2ccc(Cl)cc2)cc1 (stereo not drawn) |  | inactive
O=C1c2ccccc2S(=O)N1c1cccc(F)c1 (stereo not drawn) | 8.84% | 
COc1ccccc1C(=O)Nc1cc(Cl)ccc1C(=O)O |  | inactive

SMILES | inhibition | outcome
O=C(Cn1sc2ccccc2c1=O)N1CCCCC1 |  | inactive
O=C(Nc1cc(Cl)ccc1C(=O)O)c1ccoc1 |  | inactive
COc1ccc(C(=O)Nc2cc(Cl)ccc2C(N)=O)cc1 | 17.9% (active) | 
CC(=O)Nc1cc(Cl)ccc1C(=O)O |  | inactive
COC(=O)c1ccc(Cl)cc1NC(=O)c1ccccc1OC |  | inactive
N#Cc1ccc(NC(=O)Cn2sc3ccccc3c2=O)cc1 |  | inactive
O=C(Cn1sc2ccccc2c1=O)Nc1ccccc1I | 14.5% (active) | 
CN(C)c1ccc(C(=O)Nc2cc(Cl)ccc2C(=O)O)cc1 |  | inactive
CCOc1ccc(C(=O)Nc2cc(Cl)ccc2C(=O)O)cc1 | 9.4% | 
COc1ccc(C(=O)Nc2cc(Cl)ccc2S(N)(=O)=O)cc1 | 11.1% (active) | 
Cn1sc2ccccc2c1=O |  | inactive
COc1ccc(C(=O)Nc2cc(-c3ccccc3)ccc2C(=O)O)cc1 |  | inactive
N#Cc1ccccc1NC(=O)Cn1sc2ccccc2c1=O | 10.9% (active) | 
COc1ccc(C(=O)Nc2ccccc2C(=O)O)cc1 |  | inactive
O=C(Cn1sc2ccccc2c1=O)Nc1ccccc1Cl |  | inactive
COc1ccc(C(=O)Nc2cccc(Cl)c2)cc1 |  | inactive
O=C(Nc1cc(Cl)ccc1C(=O)O)c1ccncc1 |  | inactive
COc1ccc(C(=O)Nc2cc(Cl)c(Br)cc2C(=O)O)cc1 | 22.3% (active) | 
O=c1c(O)c(-c2ccc(O)c(O)c2)oc2cc(O)cc(O)c12 | 68.9% (active) | 
